Measured values collected from several papers.
Compare with care: the assays were run in different laboratories.
BCL2L2: Bcl-2-like protein 2 (BCL2L2, Homo sapiens, UniProt Q92843)
CYP1A1: Cytochrome P450 1A1 (CYP1A1, Homo sapiens, UniProt P04798)

SMILES	target	assay	conditions	Ki [nM]
CC[C@H](C)[C@H](NC(=O)[C@H](CCCCN)NC(=O)[C@H](CCCNC(=N)N)NC(=O)[C@H](CC(C)C)NC(=O)[C@H](CCC(N)=O)NC(=O)[C@H](C)NC(=O)[C@H](C)NC(=O)[C@H](Cc1ccccc1)NC(=O)[C@H](CCC(=O)O)NC(=O)[C@@H]1CCCN1C(=O)[C@@H]1CCCN1C(=O)[C@H](CC(C)C)NC(=O)[C@H](CCC(=O)O)NC(=O)[C@H](C)NC(C)=O)C(=O)NCC(=O)N[C@@H](CC(=O)O)C(=O)N[C@@H](CCCCN)C(=O)N[C@H](C(=O)N[C@@H](Cc1ccc(O)cc1)C(=O)N[C@@H](CS)C(N)=O)C(C)C	BCL2L2	ligand displacement, FP	–	~14000
O=C(O)CCC(NC(=O)NC(CCCCNC(=O)CCCCCCC(=O)NC(CCCCNC(=O)CN1CCN(CC(=O)O)CCN(CC(=O)O)CCN(CC(=O)O)CC1)C(=O)OCc1ccccc1)C(=O)O)C(=O)O (centres unmarked)	Glutamate carboxypeptidase 2 (FOLH1, Homo sapiens, UniProt Q04609)	enzyme activity, inhibitor, fluorescence	–	2.9
CCc1cc(O)c(Oc2ccc(C(N)=O)cc2F)cc1F	Enoyl-[acyl-carrier-protein] reductase [NADPH] FabI (Staphylococcus aureus, UniProt Q6GI75)	enzyme activity, inhibitor	–	0.08
CC[C@H](C)[C@H](NC(=O)[C@H](CCC(=O)O)NC(=O)[C@H](CC(=O)O)NC(=O)CNC(=O)[C@H](CC(C)C)NC(=O)[C@H](CCCNC(=N)N)NC(=O)[C@H](CCC(N)=O)NC(=O)[C@H](CC(C)C)NC(=O)[C@H](CO)NC(=O)[C@H](CCC(N)=O)NC(=O)[C@@H](NC(=O)[C@H](CC(C)C)NC(=O)[C@H](Cc1c[nH]c2ccccc12)NC(=O)[C@@H](NC(=O)[C@H](CCC(=O)O)NC(=O)[C@@H]1CCCN1C(=O)[C@H](CCCNC(=N)N)NC(C)=O)[C@@H](C)CC)[C@@H](C)O)C(=O)N[C@@H](CC(N)=O)C(=O)N[C@@H](C)C(=O)N[C@@H](Cc1ccc(O)cc1)C(=O)N[C@@H](Cc1ccc(O)cc1)C(=O)N[C@@H](C)C(=O)N[C@@H](CCCNC(=N)N)C(N)=O	BCL2L2	ligand displacement, FP	–	360
C[C@H]1Oc2cc(cnc2N)-c2c(nn(C)c2C#N)CN(C)C(=O)c2ccc(F)cc21	Dual specificity mitogen-activated protein kinase kinase 1 (MAP2K1, Homo sapiens, UniProt Q02750)	cell-free assay	lysate	128
C#Cc1cccc(-c2cc(=O)c3ccccc3o2)c1	CYP1A1	enzyme activity, inhibitor, fluorescence	6 min, pH 7.6	41
COc1cc(O)c(CC=C(C)C)c2c1C(=O)CC(c1ccc(O)cc1)O2 (centres unmarked)	CYP1A1	enzyme activity, inhibitor, fluorescence	15 min, pH 7.4	1600
CC[C@H](NC(=O)[C@H](CS(=O)(=O)CC1CC1)N[C@@H](c1ccc(F)cc1)C(F)(F)F)C(=O)C(=O)NC1CC1	Cathepsin S (Ctss, Mus musculus, UniProt O70370)	enzyme activity, inhibitor	–	0.04
